According to publication PMC8897208 (Acta Pharmaceutica Sinica. B, 2021):
pIC50: −log10 of the molar value.

Assays:
SIRT6 = SIRT6 (Homo sapiens, UniProt Q8N6T7); assay: Competition assay between SIRT6 substrates and JYQ-42; format: biochemical; conditions: FDL competition assay
HDAC7 = target: T1, HDAC7 (Homo sapiens, UniProt Q8WUI4); assay: HDACs selectivity assay; format: biochemical
T1 sequence (Q8WUI4 1-952): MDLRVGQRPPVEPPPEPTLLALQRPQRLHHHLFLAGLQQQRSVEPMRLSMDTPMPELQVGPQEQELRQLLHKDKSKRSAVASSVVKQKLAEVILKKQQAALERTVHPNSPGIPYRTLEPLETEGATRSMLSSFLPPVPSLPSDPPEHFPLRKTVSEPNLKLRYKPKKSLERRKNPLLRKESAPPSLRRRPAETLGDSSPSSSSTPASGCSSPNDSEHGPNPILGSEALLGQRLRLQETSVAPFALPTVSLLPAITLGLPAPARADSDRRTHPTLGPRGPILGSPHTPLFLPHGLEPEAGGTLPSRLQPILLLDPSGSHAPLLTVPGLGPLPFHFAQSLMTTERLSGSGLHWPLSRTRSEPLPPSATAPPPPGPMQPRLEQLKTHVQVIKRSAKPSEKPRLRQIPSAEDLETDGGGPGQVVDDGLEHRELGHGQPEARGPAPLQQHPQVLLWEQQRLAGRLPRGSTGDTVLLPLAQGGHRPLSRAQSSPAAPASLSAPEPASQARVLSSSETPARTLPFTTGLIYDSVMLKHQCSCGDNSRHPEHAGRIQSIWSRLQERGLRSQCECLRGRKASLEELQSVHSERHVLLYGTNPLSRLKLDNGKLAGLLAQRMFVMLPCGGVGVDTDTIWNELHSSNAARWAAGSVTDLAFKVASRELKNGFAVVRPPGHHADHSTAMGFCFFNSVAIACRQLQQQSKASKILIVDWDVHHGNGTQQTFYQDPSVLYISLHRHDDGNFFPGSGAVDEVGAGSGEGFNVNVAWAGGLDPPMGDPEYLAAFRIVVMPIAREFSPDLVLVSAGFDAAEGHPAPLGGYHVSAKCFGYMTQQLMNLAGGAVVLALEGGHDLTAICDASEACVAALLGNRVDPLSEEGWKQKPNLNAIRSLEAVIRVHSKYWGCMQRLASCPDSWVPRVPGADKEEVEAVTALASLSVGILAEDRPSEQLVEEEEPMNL
Outline: (§1)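 Enzyme selectivity panel was run by an outside contract lab to its standard assay protocols. IC50 values came from dose–response fitting of the data points. Each experiment was done independently at least three times.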

HDAC8 = target: T2, HDAC8 (Homo sapiens, UniProt Q9BY41); assay: HDACs selectivity assay; format: biochemical
T2 sequence (Q9BY41 1-377): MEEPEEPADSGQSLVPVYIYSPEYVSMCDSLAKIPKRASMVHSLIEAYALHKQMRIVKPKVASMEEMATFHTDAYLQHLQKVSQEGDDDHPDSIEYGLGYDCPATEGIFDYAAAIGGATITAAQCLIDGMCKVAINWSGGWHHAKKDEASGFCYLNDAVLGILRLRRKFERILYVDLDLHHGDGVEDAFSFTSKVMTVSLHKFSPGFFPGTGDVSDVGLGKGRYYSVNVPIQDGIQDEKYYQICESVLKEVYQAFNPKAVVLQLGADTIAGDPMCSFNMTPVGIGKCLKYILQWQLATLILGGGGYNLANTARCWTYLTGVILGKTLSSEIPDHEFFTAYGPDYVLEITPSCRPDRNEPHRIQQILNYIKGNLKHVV
Outline: as §1

SIRT1 = target: T3, SIRT1 (Homo sapiens, UniProt Q96EB6); assay: HDACs selectivity assay; format: biochemical
T3 sequence (Q96EB6 1-747): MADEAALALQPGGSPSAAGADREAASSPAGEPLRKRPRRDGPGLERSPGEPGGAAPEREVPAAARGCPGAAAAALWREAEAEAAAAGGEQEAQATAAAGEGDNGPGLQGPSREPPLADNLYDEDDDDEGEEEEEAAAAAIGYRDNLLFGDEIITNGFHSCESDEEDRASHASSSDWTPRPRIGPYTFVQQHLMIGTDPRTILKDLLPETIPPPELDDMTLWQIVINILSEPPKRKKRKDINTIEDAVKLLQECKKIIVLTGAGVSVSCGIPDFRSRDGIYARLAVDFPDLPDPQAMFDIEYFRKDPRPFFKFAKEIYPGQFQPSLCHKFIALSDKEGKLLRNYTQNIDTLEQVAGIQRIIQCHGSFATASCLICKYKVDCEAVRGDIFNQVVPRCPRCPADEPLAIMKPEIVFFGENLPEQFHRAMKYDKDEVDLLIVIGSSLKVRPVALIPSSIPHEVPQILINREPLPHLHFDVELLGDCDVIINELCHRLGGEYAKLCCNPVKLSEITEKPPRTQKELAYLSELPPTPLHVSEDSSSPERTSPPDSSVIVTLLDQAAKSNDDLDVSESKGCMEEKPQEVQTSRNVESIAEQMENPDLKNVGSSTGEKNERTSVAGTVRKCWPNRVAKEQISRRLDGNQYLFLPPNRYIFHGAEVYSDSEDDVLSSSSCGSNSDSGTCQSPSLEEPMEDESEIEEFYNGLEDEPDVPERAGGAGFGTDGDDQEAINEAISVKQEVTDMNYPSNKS
Outline: as §1

SIRT3 = target: T4, SIRT3 (Homo sapiens, UniProt Q9NTG7); assay: HDACs selectivity assay; format: biochemical
T4 sequence (Q9NTG7 1-399): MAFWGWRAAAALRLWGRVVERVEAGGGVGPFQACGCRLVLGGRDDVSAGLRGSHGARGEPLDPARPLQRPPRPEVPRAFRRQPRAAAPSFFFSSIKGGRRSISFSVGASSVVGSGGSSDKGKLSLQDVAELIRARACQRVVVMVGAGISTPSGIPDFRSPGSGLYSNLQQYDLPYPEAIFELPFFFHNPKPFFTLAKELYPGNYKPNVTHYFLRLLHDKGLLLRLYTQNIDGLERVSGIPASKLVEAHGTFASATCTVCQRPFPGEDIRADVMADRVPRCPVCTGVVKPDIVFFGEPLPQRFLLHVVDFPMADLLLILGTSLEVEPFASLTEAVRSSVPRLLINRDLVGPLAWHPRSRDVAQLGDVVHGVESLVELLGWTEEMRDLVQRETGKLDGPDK
Outline: as §1

BXPC-3 cells = assay: Q-PCR for SIRT6, IL6, IL8 and TNF-α mRNA; format: cell-based; conditions: BXPC-3, 10, 20, 40 μmol/L, 24 h, qPCR

Sequence of SIRT6 (Q8N6T7 whole entry): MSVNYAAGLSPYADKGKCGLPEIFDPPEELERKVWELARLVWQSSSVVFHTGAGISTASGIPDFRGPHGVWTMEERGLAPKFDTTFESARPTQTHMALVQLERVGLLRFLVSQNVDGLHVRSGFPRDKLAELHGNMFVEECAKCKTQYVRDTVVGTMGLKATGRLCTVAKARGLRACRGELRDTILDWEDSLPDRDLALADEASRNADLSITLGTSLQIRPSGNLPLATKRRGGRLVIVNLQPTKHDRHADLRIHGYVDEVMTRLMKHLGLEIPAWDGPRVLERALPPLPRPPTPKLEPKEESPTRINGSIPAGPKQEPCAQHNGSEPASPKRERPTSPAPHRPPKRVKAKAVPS

## Nc1nonc1-n1cc(C(=O)N/N=C/c2cc(Cl)cc(C(F)(F)F)c2)nn1 [JYQ-42]
SIRT6
  effect of increasing NAD^+ or Ac-RHKK-Ac-AMC on the inhibition: did not interfere with the inhibition
HDAC7
  pIC50: < 4.00
HDAC8
  pIC50: < 4.00
SIRT1
  pIC50: < 4.00
SIRT3
  pIC50: < 4.00
BXPC-3 cells
  mRNA level of SIRT6: not significantly changed
